bIAP act: intestinal alkaline phosphatase (bovine) activation | purified bovine IAP, CDP-star luminescence, 30 min; hits give high values; fold of DMSO-control signal, blank-subtracted | activation factor at 20 µM | hit rate 0.17% among 200,000;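 active = activation factor of 2 or more at 20 µM, a signal rise over negative controls twice the positive control's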
hIAP block: blocks human intestinal alkaline phosphatase; AID 2544; hit rate 0.12% among 330,000; inhibition, % at 10 µM; purified IAP, CDP-Star luminescence, 30 min; P09923;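 active = inhibition reaching a set limit with compound at 10 µM in the primary screen, cut at about 35% in these data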;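 also: plate controls were DMSO wells with enzyme for no effect and no-enzyme buffer wells for full effect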
Target sequence (P09923 whole entry, looked up): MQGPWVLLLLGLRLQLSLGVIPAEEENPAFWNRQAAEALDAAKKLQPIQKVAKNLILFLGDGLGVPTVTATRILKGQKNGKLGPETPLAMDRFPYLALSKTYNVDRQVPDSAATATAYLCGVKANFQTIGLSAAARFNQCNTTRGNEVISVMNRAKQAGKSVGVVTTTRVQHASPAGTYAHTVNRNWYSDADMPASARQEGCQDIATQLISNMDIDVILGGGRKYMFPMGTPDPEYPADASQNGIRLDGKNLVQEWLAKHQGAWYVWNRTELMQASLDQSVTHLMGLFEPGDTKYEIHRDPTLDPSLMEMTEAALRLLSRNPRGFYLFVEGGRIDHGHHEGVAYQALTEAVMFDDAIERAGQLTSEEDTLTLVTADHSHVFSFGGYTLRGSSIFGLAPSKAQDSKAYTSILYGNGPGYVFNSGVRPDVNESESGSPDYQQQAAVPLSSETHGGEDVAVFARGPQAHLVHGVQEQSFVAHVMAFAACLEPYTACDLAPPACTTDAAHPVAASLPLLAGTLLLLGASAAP
mIAP inh: mouse IAP inhibition | purified mouse IAP, CDP-Star luminescence, 30 min | inhibition, % at 10 µM | hit rate 0.2% among 330,000;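 active = inhibition of at least 40% at 10 µM in the primary screen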;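 also: plate controls were DMSO with enzyme for no effect and no enzyme wells for full effect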
bIAP inh: blocks bovine intestinal alkaline phosphatase activity. purified bovine IAP, CDP-star luminescence, 30 min. inhibition, % at 20 µM. 190,000 tested, under 10 active;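 active = over 50% inhibition of intestinal alkaline phosphatase at 20 µM in the single-dose screen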
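test system = bovine IAP enzyme | medium = DEA buffer 100 mM, pH 9.8, with MgCl2 1.0 mM, ZnCl2 0.02 mM | detection = luminescence | dosing = single compound dose of 20 µM, 2% DMSO final | incubation = 30 min reaction at room temperature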
hIAP activ: increases human intestinal alkaline phosphatase activity | activation factor at 10 µM | AID 2524 | hit rate 0.16% among 330,000 | P09923 | purified human IAP, CDP-Star luminescence, 30 min; hits give high values; 1 = vehicle-only enzyme, 0 = enzyme-free background;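 active = activation factor of the enzyme at least 2-fold when tested at 20 µM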
mIAP activ: increases mouse intestinal alkaline phosphatase activity | muIAP, CDP-Star luminescence, 30 min; hits give high values; 1 = vehicle-only enzyme signal, 0 = enzyme-free wells | activation factor at 10 µM | hit rate 0.24% among 330,000 | AID 2805;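 active = activation factor of at least 2 at 20 µM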
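System: Mouse IAP enzyme | Also added: CDP-Star substrate | Dosing: Compounds dispensed in DMSO | Schedule: 30 min enzyme-substrate-compound incubation at room temperature | Technique: Chemiluminescence readout | Control set: DMSO-only wells and no-enzyme negative control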
hIAP act conf: human IAP activation confirmation; activation (%Activity, negative = activation), % at 8.3 µM; purified IAP, CDP-Star luminescence, 30 min; hits give low values; shares compounds with hIAP activ; hit rate 10% among 880;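 active = at least twofold enzyme activation in any of six single-dose repeats, which the averaged readout prints as negative percent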
mIAP inh conf: mouse IAP inhibition confirmation; inhibition, % at 10 µM; shares compounds with mIAP inh; AID 434971; purified mouse IAP, CDP-Star luminescence, 30 min; hit rate 4.7% among 11,000;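 active = inhibition of at least 40% at 10 µM in either of the two replicates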;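 also: plate controls were DMSO wells with enzyme for no effect and buffer wells lacking enzyme for full effect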
Numbers without * were called inactive; i = inactive; . = no result shown. In the library only some 0.72% were active in any assay of this set; here they are far more common.

SMILES	bIAP act	hIAP block	mIAP inh	bIAP inh	hIAP activ	mIAP activ	hIAP act conf	mIAP inh conf
Cc1c(C)c2ccc(OCC(=O)Nc3ccccn3)c(C)c2oc1=O	.	-10	-2	.	1.1	1	.	.
Cn1c(CNc2ccc(Cl)cc2)nc2ccccc21	0.6	1	-16	35	0.99	1.2	.	.
Cc1ccc(CNC(=S)NC2CCC(C(C)(C)C)CC2)cc1 (stereo unspecified)	.	-107	-355	.	2.1*	4.5*	-26	-100
COc1ccc(NC(=O)C2CCCN(CCCc3ccccc3)C2)cc1OCC(C)C (stereo unspecified)	.	-16	0	.	1.2	1	.	.
CN(Cc1ccccc1)C(=O)c1[nH]cnc1C(=O)Nc1ccc(Cl)cc1	.	-46	3	.	1.5	0.97	.	.
COc1cc(/C=C2/SC(=Nc3ccc(O)cc3)NC2=O)cc(OC)c1O	0.9	19	12	12	0.81	0.88	.	.
Cn1c(=O)[nH]c(=O)c2c1nc(N1CCCCCC1)n2CCSc1nc2ccccc2o1	0.9	0	-11	5	1	1.1	.	.
COc1cc(/C=C/C(O)=C/C(=O)/C=C/c2ccc(O)cc2)ccc1O	.	35*	53*	.	0.65	0.47	11	48*
Cc1ccc(C(=O)O/N=C(\N)Cc2cccs2)c(Cl)c1	.	-16	10	.	1.2	0.9	.	.
Cc1ccccc1NC(=S)NCc1ccc2c(c1)cc(C)n2C	0.9	9	-27	7	0.91	1.3	.	.
O=C(Nc1ccc(Cl)cc1)C1CC(=O)n2c(nc3ccccc32)N1 (stereo unspecified)	1	-104	-169	2	2*	2.7*	-7	-106
Cc1nonc1NC(=O)CSc1nc2ccccc2o1	.	5	5	.	0.95	0.95	.	.
Cc1cccc(NC(=O)NCC2CCN(c3ccc(S(=O)(=O)N4CCOCC4)cc3)CC2)c1	.	-108	-251	.	2.1*	3.5*	-20	-156
COC(=O)c1ccc(NS(=O)(=O)c2ccc3[nH]c(=O)oc3c2)cc1	.	-11	70*	.	1.1	0.3	.	74*
CCOc1cccc(CN2CCC(n3nccc3NC(=O)CCCc3ccccc3)CC2)c1	.	-246	-138	.	3.5*	2.4*	-10	-130
O=C(O)C(c1ccccc1)N1C(=O)/C(=C\c2ccc(O)c(O)c2)SC1=S (stereo unspecified)	.	75*	67*	.	0.25	0.33	24	79*
Oc1c(C=C2N=c3ccccc3=N2)sc(=S)n1-c1ccc(F)cc1	1	-18	37	1	1.2	0.63	.	38*
O=C(NCCO)Nc1ccc2nc(-c3ccco3)c(-c3ccco3)nc2c1	0.9	-6	42*	7	1.1	0.58	.	49*
COc1cc(NC(=O)NCC2CCN(Cc3ccccc3C)CC2)cc(OC)c1OC	.	-141	-253	.	2.4*	3.5*	30	-190
Cc1ccc(C)c(CN2CCC(n3nccc3NC(=O)CCCc3ccccc3)CC2)c1	.	-164	-138	.	2.6*	2.4*	-61	-131
COc1ccc(CCNC(=O)c2ccc(NS(=O)(=O)c3ccc4[nH]c(=O)[nH]c4c3)cc2)cc1	.	-12	-5	.	1.1	1	.	.
COc1cc(/C=C(\C#N)C(=O)c2ccc(O)c(O)c2)cc(I)c1O	.	51*	83*	.	0.49	0.17	40	83*
O=C1CC(=O)N(Cc2ccco2)C(=O)N1	1.3	-5	48*	-26	1.1	0.52	.	53*
CCOc1ccc2oc(C(=O)N(CCOC)c3c(N)n(CC(C)C)c(=O)[nH]c3=O)c(C)c2c1	.	-5	-1	.	1	1	.	.
O=C(Nc1cccc(-c2cccc(Cl)c2)c1)C1CCN(CC2CCOC2)CC1 (stereo unspecified)	.	-311	-202	.	4.1*	3*	-26	-132
SMILES	bIAP act	hIAP block	mIAP inh	bIAP inh	hIAP activ	mIAP activ	hIAP act conf	mIAP inh conf
Cc1c(CN2CCC(C(=O)Nc3cccc(-c4cccc(Cl)c4)c3)CC2)cnn1C	.	i	-402	.	6.4*	5*	-18	-312
C=CCn1cc(CN2CCC(C(=O)Nc3cccc(-c4cccc(Cl)c4)c3)CC2)c(C)n1	.	i	i	.	7.9*	6.5*	-37	-274
Cc1nc(CCNC(=O)C2CCC(=O)N(Cc3ccc(Cl)cc3)C2)sc1C (stereo unspecified)	.	-5	-4	.	1.1	1	.	.
O=C(OCc1ccc([N+](=O)[O-])cc1Cl)c1cnccn1	.	22	4	.	0.78	0.96	.	.
NC(=O)c1sc2nc(-c3cccnc3)ccc2c1N	.	14	1	.	0.86	0.99	.	.
CCc1ccc(NC(=S)NC2CC3CCCC(C2)N3Cc2ccccc2)cc1 (stereo unspecified)	4.6*	-45	-396	-364	1.4	5*	.	-170
CCOC(=O)[C@@H]1[C@H]2COc3ccccc3[C@@H]2N2C(=O)N(c3cccc(Cl)c3)C(=O)[C@@]12C	.	12	-69	.	0.89	1.7	.	.
O=[N+]([O-])c1c(NCc2ccco2)ccc2nonc12	.	14	41*	.	0.86	0.59	.	51*
CC(C)CCCC(C)NC(=O)c1cc(S(=O)(=O)N2CCCCC2)ccc1N1CCOCC1 (stereo unspecified)	.	-9	6	.	1.1	0.94	.	.
CCC(C)NC(=O)Nc1ccc2c(c1)N(C)C(=O)c1ccccc1S2 (stereo unspecified)	3.6*	-6	-240	-260	1.1	3.4*	.	-100
CCCOC(=O)c1ccc(Cl)c(NC(=O)c2cccnc2)c1	1	10	5	3	0.9	0.95	.	.
CC(OC(=O)c1nc(Cl)ccc1Cl)C(=O)Nc1ccccc1F (stereo unspecified)	.	-27	-8	.	1.3	1.1	.	.

From PubChem
